Test results taken from ChEMBL document CHEMBL3227991, “5-Iminodaunorubicin. Reduced cardiotoxic properties in an antitumor anthracycline” (J Med Chem, 1979).

Assays:
[1] = test system: P388; assay: Antitumor activity against mouse P388 cells allografted in mouse assessed as increase in survival time at 6.25 mg/kg administered as qd for 1 to 9 days relative to control; format: functional
In short: (§1)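 Transplanted P388 leukemia or B16 melanoma in mice, dosed on a schedule of nine daily doses (qd 1-9). Efficacy was the increase in survival time of treated versus control animals (% T/C), from single tests.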

[2] = test system: B16; assay: Antitumor activity against mouse B16 cells allografted in mouse assessed as increase in survival time at 6.25 mg/kg administered as qd for 1 to 9 days relative to control; format: functional; in short: as §1
[3] = test system: B16; assay: Antitumor activity against mouse B16 cells allografted in mouse assessed as increase in survival time at 2 mg/kg, ip administered as qd for 1 to 9 days relative to control; format: functional; details: route intraperitoneal
In short: (§2)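 B16 melanoma in mice. Treatment was given as nine daily doses, as a single dose on day 1, or as a single dose delayed to day 5. Activity was taken as the increase in survival time of treated versus control animals (% T/C).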

[4] = test system: L1210; assay: Inhibition of DNA synthesis in mouse L1210 cells; format: functional; details: read-out: ED50 (the source's name)
[5] = test system: P388; assay: Antitumor activity against mouse P388 cells allografted in mouse assessed as increase in survival time at 24 mg/kg, ip administered as single dose on day 5, 9 and 13 relative to control; format: functional; details: route intraperitoneal
In short: (§3)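 Mice received ip P388 leukemia cells on day 0. Disease was left to progress and ip dosing was delayed to days 5, 9 and 13. Survival time of treated relative to control mice was expressed as % T/C, with ≥125 defined as active. Values are means of repeated tests (27 for reference agents, duplicate for others).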

[6] = test system: P388; assay: Antitumor activity against mouse P388 cells allografted in mouse assessed as increase in survival time at 12 mg/kg, ip administered as single dose on day 5, 9 and 13 relative to control; format: functional; details: route intraperitoneal; in short: as §3
[7] = test system: B16; assay: Antitumor activity against mouse B16 cells allografted in mouse assessed as increase in survival time at 12.5 mg/kg, ip administered as single dose on day 5 relative to control; format: functional; details: route intraperitoneal; in short: as §2
[8] = test system: Salmonella typhimurium; assay: Genotoxicity in Salmonella typhimurium TA100 by Ames test; format: toxicity, organism-based; details: salmonella enterica subsp. enterica serovar typhimurium
[9] = test system: P388; assay: Antitumor activity against mouse P388 cells allografted in mouse assessed as increase in survival time at 1 mg/kg, ip administered as qd for 1 to 9 days relative to control; format: functional; details: route intraperitoneal
[10] = test system: P388; assay: Antitumor activity against mouse P388 cells allografted in mouse assessed as increase in survival time at 2 mg/kg, ip administered as qd for 1 to 9 days relative to control; format: functional; details: route intraperitoneal
[11] = test system: Salmonella typhimurium; assay: Genotoxicity in Salmonella typhimurium TA98 at 32 ug/plate by Ames test; format: toxicity, organism-based; details: salmonella enterica subsp. enterica serovar typhimurium
In short: (§4)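 Ames reversion in S. typhimurium TA98, run with and without microsomal activation; doses up to a maximum of 32 μg/plate; four determinations; mutagenicity given as revertants/nmol.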

[12] = test system: B16; assay: Antitumor activity against mouse B16 cells allografted in mouse assessed as increase in survival time at 6.25 mg/kg, ip administered as single dose on day 1 relative to control; format: functional; details: route intraperitoneal; in short: as §2
[13] = test system: P388; assay: Antitumor activity against mouse P388 cells allografted in mouse assessed as increase in survival time at 4 mg/kg, ip administered as qd for 1 to 9 days relative to control; format: functional; details: route intraperitoneal
[14] = test system: Salmonella typhimurium; assay: Genotoxicity in Salmonella typhimurium TA98 assessed as number of revertants by Ames test in absence of microsomal activation; format: toxicity, organism-based; details: salmonella enterica subsp. enterica serovar typhimurium; in short: as §4
[15] = test system: Salmonella typhimurium; assay: Genotoxicity in Salmonella typhimurium TA98 assessed as number of revertants by Ames test; format: toxicity, organism-based; details: salmonella enterica subsp. enterica serovar typhimurium; in short: as §4
[16] = test system: P388; assay: Antitumor activity against mouse P388 cells allografted in mouse assessed as increase in survival time at 1.5 mg/kg, ip administered as single dose on day 5, 9 and 13 relative to control; format: functional; details: route intraperitoneal; in short: as §3
[17] = test system: P388; assay: Antitumor activity against mouse P388 cells allografted in mouse assessed as increase in survival time at 0.5 mg/kg, ip administered as qd for 1 to 9 days relative to control; format: functional; details: route intraperitoneal
[18] = test system: P388; assay: Antitumor activity against mouse P388 cells allografted in mouse assessed as increase in survival time at 3 mg/kg, ip administered as single dose on day 5, 9 and 13 relative to control; format: functional; details: route intraperitoneal; in short: as §3
[19] = test system: L1210; assay: Inhibition of RNA synthesis in mouse L1210 cells; format: functional; details: read-out: ED50 (the source's name)
[20] = species on record: Rattus norvegicus; assay: Cardiotoxicity in rat assessed as minimum cumulative drug dose causing electrocardiographic changes; format: toxicity, organism-based; details: in vivo
In short: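 Zbinden cardiotoxicity test in rats; endpoint is the minimum cumulative dose producing significant electrocardiographic changes, expressed in mg/kg.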

[21] = test system: P388; assay: Antitumor activity against mouse P388 cells allografted in mouse assessed as increase in survival time at 6 mg/kg, ip administered as single dose on day 5, 9 and 13 relative to control; format: functional; details: route intraperitoneal; in short: as §3
[22] = test system: Calf thymus DNA; assay: Binding affinity to calf thymus DNA assessed as change in melting temperature; format: nucleic-acid assay; details: Bos taurus
In short: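 Thermal denaturation of isolated helical DNA in 0.010 M phosphate buffer, pH 7.0, with 10⁻⁵ M EDTA and 5% Me₂SO to solubilize compounds; read-out is the increase in melting temperature (ΔTm, °C).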

[23] = test system: Salmonella typhimurium; assay: Genotoxicity in Salmonella typhimurium TA98 assessed as number of revertants by Ames test in presence of microsomal activation; format: toxicity, organism-based; details: salmonella enterica subsp. enterica serovar typhimurium; in short: as §4
[24] = test system: P388; assay: Antitumor activity against mouse P388 cells allografted in mouse assessed as increase in survival time at 0.39 mg/kg, ip administered as qd for 1 to 9 days relative to control; format: functional; details: route intraperitoneal
[25] = test system: Salmonella typhimurium; assay: Genotoxicity in Salmonella typhimurium TA100 assessed as number of revertants by Ames test; format: toxicity, organism-based; details: salmonella enterica subsp. enterica serovar typhimurium
[26] = test system: P388; assay: Antitumor activity against mouse P388 cells allografted in mouse assessed as increase in survival time at 2 mg/kg, ip administered as single dose on day 5, 9 and 13 relative to control; format: functional; details: route intraperitoneal; in short: as §3
[27] = test system: P388; assay: Antitumor activity against mouse P388 cells allografted in mouse assessed as increase in survival time at 16 mg/kg, ip administered as single dose on day 5, 9 and 13 relative to control; format: functional; details: route intraperitoneal; in short: as §3
[28] = test system: P388; assay: Antitumor activity against mouse P388 cells allografted in mouse assessed as increase in survival time at 0.2 mg/kg, ip administered as qd for 1 to 9 days relative to control; format: functional; details: route intraperitoneal
[29] = test system: Salmonella typhimurium; assay: Genotoxicity in Salmonella typhimurium 908 assessed as number of revertants by Ames test; format: toxicity, organism-based; details: salmonella enterica subsp. enterica serovar typhimurium
[30] = test system: P388; assay: Antitumor activity against mouse P388 cells allografted in mouse assessed as increase in survival time at 0.78 mg/kg, ip administered as qd for 1 to 9 days relative to control; format: functional; details: route intraperitoneal
[31] = test system: P388; assay: Antitumor activity against mouse P388 cells allografted in mouse assessed as increase in survival time at 1.56 mg/kg, ip administered as qd for 1 to 9 days relative to control; format: functional; details: route intraperitoneal
[32] = test system: P388; assay: Antitumor activity against mouse P388 cells allografted in mouse assessed as increase in survival time at 4 mg/kg, ip administered as single dose for every 4 days up to 13 days relative to control; format: functional; details: route intraperitoneal; in short: as §3
[33] = test system: Salmonella typhimurium; assay: Genotoxicity in Salmonella typhimurium TA98 at >8 ug/plate by Ames test; format: toxicity, organism-based; details: salmonella enterica subsp. enterica serovar typhimurium
[34] = test system: P388; assay: Antitumor activity against mouse P388 cells allografted in mouse assessed as increase in survival time at 8 mg/kg, ip administered as single dose on day 5, 9 and 13 relative to control; format: functional; details: route intraperitoneal; in short: as §3
[35] = test system: Salmonella typhimurium; assay: Genotoxicity in Salmonella typhimurium 8907 assessed as number of revertants by Ames test in presence of S9 fraction; format: toxicity, organism-based; details: salmonella enterica subsp. enterica serovar typhimurium

Row | SMILES | EC50 [4] [nM] | Activity [15] [revertants/nmol] | EC50 [19] [nM] | MTC [20] [mg/kg] | ΔTm [22] [°C] | T/C [24] [%] | T/C [26] [%] | T/C [27] [%] | T/C [28] [%] | T/C [30] [%] | T/C [31] [%] | T/C [32] [%] | T/C [34] [%] | further results
1 | COc1cccc2c1C(=O)c1c(O)c3c(c(O)c1C2=O)C[C@@](O)(C(N)=O)C[C@@H]3O[C@H]1C[C@H](N)[C@H](O)[C@H](C)O1.Cl | – | – | – | – | – | – | – | – | – | – | – | – | – | T/C [1]: 151%; T/C [2]: 161%
2 | COc1cccc2c1C(=N)c1c(O)c3c(c(O)c1C2=O)C[C@@](O)(C(C)=O)C[C@@H]3O[C@H]1C[C@H](N)[C@H](O)[C@H](C)O1.Cl | 1600 | 1 | 1300 | 64 | 6.25 | – | – | – | – | – | – | – | – | T/C [3]: 222%; T/C [5]: 126%; T/C [6]: 116%; T/C [7]: 122%; Activity [8]: Non-toxic; T/C [9]: 164%; T/C [10]: 170%; Activity [11]: Non-toxic; T/C [12]: 173%; T/C [13]: 153%; Activity [14]: 0 nmol; T/C [16]: 126%; T/C [17]: 145%; T/C [18]: 130%; T/C [21]: 124%; Activity [23]: 0 nmol
3 | COc1cccc2c1C(=O)c1c(O)c3c(c(O)c1C2=O)C[C@@](O)(C(C)=O)C[C@@H]3O[C@H]1C[C@H](N)[C@H](O)[C@H](C)O1.Cl [DAUNORUBICIN HYDROCHLORIDE] | 1000 | 100 | 300 | 14 | – | 153 | 126 | 126 | 144 | 160 | 148 | 128 | 132 | Activity [25]: 0.5 revertants/nmol; Activity [29]: 356 revertants/nmol; Activity [33]: Toxic
4 | COc1cccc2c1C(=O)c1c(O)c3c(c(O)c1C2=O)C[C@@](O)(C(=O)CO)C[C@@H]3O[C@H]1C[C@H](N)[C@H](O)[C@H](C)O1 [DOXORUBICIN] | 1500 | – | 700 | 11 | 13.4 | 174 | 130 | 120 | 160 | 197 | 176 | 146 | 159 | Activity [35]: 108 revertants/nmol
